The source of these data is ChEMBL document CHEMBL3351255, “Synthesis of dihydroresveratrol glycosides and evaluation of their activity against melanogenesis in B16F0 melanoma cells” (Eur J Med Chem, 2014).

Series [1] relates to B16-F10. Nature of the series: Potency index, ratio of kojic acid to test compound for inhibition of melanogenesis in mouse B16F10 cells. In kind it is functional.
Series [2] can be described thus: Toxicity in mouse B16F10 cells assessed as cell viability at 25.5 uM incubated for 72 hrs by BCA protein assay. In kind it is cell-based. Particulars: read-out: Activity.
A short description of series [3]: Toxicity in mouse B16F10 cells assessed as protein content at 25.5 uM incubated for 72 hrs by BCA protein assay. The class given is cell-based. In a few lines: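 Treatment was the same as above: B16F0 cells in DMEM with 5% FBS plus sample in ethanol, with medium and sample renewed after 72 h and cells harvested by trypsin 72 h later. Total cellular protein in the pelleted cells was measured by bicinchoninic acid (BCA) assay and expressed as % of negative control.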

Series [4] deals with B16-F0. Nature of the series: Effect on melanogenesis in mouse B16F0 cells assessed as melanin content at 1 mM incubated for 72 hrs. Particulars: B16-F0, 72 h.

As for `C=CC/C=C\C/C=C\CCCCCCCc1cc(O)cc(O)c1`, the Ratio in series [1] amounted to 40. Besides, the viability at 72 h, 25.5 µM in series [2] was 102%. Also, the Activity in series [3] worked out at 98%.

`O=c1cc(CO)occ1O` [KOJIC ACID]: the melanin content at 1000 µM in series [4] is 79%.
